From ChEMBL document CHEMBL3259705, “Geranyl and neryl triazole bisphosphonates as inhibitors of geranylgeranyl diphosphate synthase” (Bioorg Med Chem, 2014)
pIC50: −log10 of the molar value. Active and inactive are the calls of the source. The calls are words filed in the database; no cut-off is given here.

Columns and labels:
[1] = Inhibition of recombinant GGTase 2 (unknown origin) using recombinant Rab1A and [3H]GGPP as substrate after 20 mins by liquid scintillation counting analysis in presence of recombinant REP-2; design: species or system Homo sapiens
Method in brief: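 30 nM recombinant GGTase II with 2 µM His-tagged Rab1A (E. coli-expressed, Ni-NTA purified) and 1 µM REP-2 in HEPES buffer with MgCl2, DTT, NP-40. Started with 5 µM [3H]-GGPP, 20 min at 37 °C, ended with HCl/EtOH. Filtered on P-81 paper, washed and scintillation counted. Tested up to 1 mM.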

[2] = target: T1, Farnesyl pyrophosphate synthase (Homo sapiens) (UniProt P14324); test: Inhibition of FDPS in human RPMI-8226 cells assessed as disruption of Ras farnesylation after 48 hrs by western blot analysis; type: cell-based
T1 sequence (whole entry): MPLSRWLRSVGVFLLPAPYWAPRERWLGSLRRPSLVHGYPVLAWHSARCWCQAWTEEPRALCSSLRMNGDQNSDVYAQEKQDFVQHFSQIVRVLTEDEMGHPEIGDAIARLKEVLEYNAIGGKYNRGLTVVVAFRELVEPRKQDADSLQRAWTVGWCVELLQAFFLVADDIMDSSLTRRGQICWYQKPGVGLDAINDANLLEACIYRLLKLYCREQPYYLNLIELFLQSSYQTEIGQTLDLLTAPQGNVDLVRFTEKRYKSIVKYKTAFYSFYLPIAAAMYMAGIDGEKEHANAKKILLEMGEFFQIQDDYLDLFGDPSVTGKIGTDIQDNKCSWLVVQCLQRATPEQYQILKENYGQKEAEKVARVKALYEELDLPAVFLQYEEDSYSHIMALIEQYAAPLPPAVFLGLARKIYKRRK

[3] = target: Geranylgeranyl transferase type I (Homo sapiens, UniProt P49354+P53609); test: Inhibition of recombinant GGTase 1 (unknown origin) assessed as decrease in prenylated fluorescent peptides level using dansyl-GCVLS and GGPP as substrate after 1 hr by HPLC-fluorescence detection analysis
Method in brief: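 Reaction started by adding 12 nM recombinant GGTase I to pH 7.5 Tris buffer with DTT, 5 mM MgCl2, 50 µM ZnCl2, 10 mM KCl, 0.04% DDM, 10 µM GGPP and 7 µM dansyl-GCVLS. Incubated 1 h at 30 °C, then acid-acetonitrile quench. Prenylated peptide measured by HPLC with fluorescence. IC50 from concentration-response curves.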

[4] = target: T2, Geranylgeranyl pyrophosphate synthase (Homo sapiens, UniProt O95749); test: Inhibition of recombinant GGDPS (unknown origin) assessed as decrease in radiolabeld GGPP level using FPP and [14C]IPP as substrate treated with enzyme for 10 mins prior to substrate challenge for 30 mins by liquid scintillation counting analysis
T2 sequence (O95749 whole entry): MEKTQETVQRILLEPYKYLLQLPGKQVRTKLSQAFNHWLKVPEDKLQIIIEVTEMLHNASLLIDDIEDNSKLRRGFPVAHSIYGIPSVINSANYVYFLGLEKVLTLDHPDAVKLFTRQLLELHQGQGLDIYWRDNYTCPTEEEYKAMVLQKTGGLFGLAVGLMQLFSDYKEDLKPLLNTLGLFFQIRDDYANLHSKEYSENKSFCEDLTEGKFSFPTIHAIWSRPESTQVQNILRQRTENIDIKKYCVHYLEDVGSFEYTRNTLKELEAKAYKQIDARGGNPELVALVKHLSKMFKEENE
Method in brief: (§1)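 Enzyme (10 nM FDPS or 20 nM GGDPS) preincubated with compound 10 min at room temperature in 50 mM Tris-HCl pH 7.7, 20 mM MgCl2, 5 mM TCEP, 5 µg/mL BSA. Started with 10 µM GPP (FDPS) or 10 µM FPP (GGDPS) plus 10 µM [14C]-IPP; 37 °C, 30 min. Stopped with saturated NaCl, butanol-extracted, counted. IC50 from concentration-response curves.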

[5] = target: T3, Farnesyl pyrophosphate synthase (Homo sapiens, UniProt P14324); test: Inhibition of recombinant FDPS (unknown origin) assessed as decrease in radiolabeld […] level using GPP and [14C]IPP as substrate treated with enzyme for 10 mins prior to substrate challenge for 30 mins by liquid scintillation counting analysis; method in brief: as §1
T3 sequence (P14324 whole entry): T1 sequence (whole entry)

[6] = target: Protein farnesyltransferase (Homo sapiens, UniProt P49354+P49356); test: Inhibition of recombinant FTase (unknown origin) assessed as decrease in prenylated fluorescent peptides level using dansyl-GCVLS and FPP as substrate after 1 hr by HPLC-fluorescence detection analysis; type: protein-complex assay
Method in brief: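 3 nM recombinant FTase started reaction in pH 7.5 Tris buffer with DTT, 10 mM MgCl2, 10 µM ZnCl2, 0.04% DDM, plus 10 µM FPP and 5 µM dansyl-GCVLS. Run 1 h at 30 °C, stopped with acetonitrile/5% HCl, centrifuged. Prenylated peptide quantified by HPLC-fluorescence. IC50 taken from concentration-response curves.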

[7] = target: T4, Geranylgeranyl pyrophosphate synthase (Homo sapiens) (UniProt O95749); test: Inhibition of GGDPS in human RPMI-8226 cells assessed as disruption of Rap1a geranylgeranylation at 10 uM after 48 hrs by western blot analysis; type: cell-based
T4 sequence (whole entry): T2 sequence (O95749 whole entry)
Method in brief: (§2)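 RPMI-8226 human myeloma cells exposed 48 h to test agent. For Rap1a, RIPA whole-cell lysate probed with an antibody recognising only unmodified Rap1a, β-tubulin as loading control. Rab6 read from Triton X-114 aqueous versus detergent fractions, with β-tubulin for aqueous and calnexin for detergent loading. Equal protein by BCA, SDS-PAGE/immunoblot with ECL. Blots representative of two independent experiments.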

[8] = target: T4, Geranylgeranyl pyrophosphate synthase (Homo sapiens); test: Inhibition of GGDPS in human RPMI-8226 cells assessed as disruption of Rab6 geranylgeranylation at 10 uM after 48 hrs by western blot analysis; type: cell-based; method in brief: as §2
[9] = target: T5, 3-hydroxy-3-methylglutaryl-coenzyme A reductase (Homo sapiens) (UniProt P04035); test: Inhibition of HMG-coA reductase in human RPMI-8226 cells assessed as disruption of Rap1a geranylgeranylation at 10 uM after 48 hrs by western blot analysis in presence of 10 uM GGPP; type: cell-based
T5 sequence (whole entry): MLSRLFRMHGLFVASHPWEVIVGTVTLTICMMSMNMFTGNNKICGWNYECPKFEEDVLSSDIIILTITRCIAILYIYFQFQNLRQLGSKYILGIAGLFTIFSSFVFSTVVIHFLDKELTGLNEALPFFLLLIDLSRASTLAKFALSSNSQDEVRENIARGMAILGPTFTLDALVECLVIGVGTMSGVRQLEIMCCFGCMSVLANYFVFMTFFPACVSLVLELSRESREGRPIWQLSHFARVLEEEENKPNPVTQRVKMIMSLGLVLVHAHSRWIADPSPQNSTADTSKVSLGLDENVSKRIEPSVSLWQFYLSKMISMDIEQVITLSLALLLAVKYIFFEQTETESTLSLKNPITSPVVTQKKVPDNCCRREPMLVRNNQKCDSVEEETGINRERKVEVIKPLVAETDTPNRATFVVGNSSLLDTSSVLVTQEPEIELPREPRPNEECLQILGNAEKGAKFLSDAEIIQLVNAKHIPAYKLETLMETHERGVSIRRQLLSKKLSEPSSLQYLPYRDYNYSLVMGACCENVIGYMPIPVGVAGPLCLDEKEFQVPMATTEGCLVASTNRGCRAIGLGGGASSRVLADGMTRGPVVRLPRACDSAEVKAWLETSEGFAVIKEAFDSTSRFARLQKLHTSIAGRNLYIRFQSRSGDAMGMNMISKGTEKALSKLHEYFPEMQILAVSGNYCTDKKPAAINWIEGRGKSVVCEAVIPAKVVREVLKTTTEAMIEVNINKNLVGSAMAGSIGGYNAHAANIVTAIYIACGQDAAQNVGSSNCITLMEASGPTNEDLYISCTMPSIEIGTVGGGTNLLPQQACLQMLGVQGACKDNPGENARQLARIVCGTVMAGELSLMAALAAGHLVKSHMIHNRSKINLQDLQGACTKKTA
Method in brief: (§3)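 RPMI-8226 cells held 48 h with 10 µM inhibitor, with or without isoprenoid add-back (1 mM mevalonate, 10 µM FPP or 10 µM GGPP). RIPA whole-cell lysate immunoblotted with an antibody detecting only unmodified Rap1a, β-tubulin as loading control. Protein equalised by BCA. Two independent experiments.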

[10] = target: T5, 3-hydroxy-3-methylglutaryl-coenzyme A reductase (Homo sapiens); test: Inhibition of HMG-coA reductase in human RPMI-8226 cells assessed as disruption of Rap1a geranylgeranylation at 10 uM after 48 hrs by western blot analysis; type: cell-based; method in brief: as §3
[11] = target: T5, 3-hydroxy-3-methylglutaryl-coenzyme A reductase (Homo sapiens); test: Inhibition of HMG-coA reductase in human RPMI-8226 cells assessed as disruption of Rap1a geranylgeranylation at 10 uM after 48 hrs by western blot analysis in presence of 1 mM mevalonate; type: cell-based; method in brief: as §3
[12] = target: T4, Geranylgeranyl pyrophosphate synthase (Homo sapiens); conditions: RPMI-8226, 10 uM
[13] = target: T4, Geranylgeranyl pyrophosphate synthase (Homo sapiens); conditions: RPMI-8226, 1 uM
[14] = target: T4, Geranylgeranyl pyrophosphate synthase (Homo sapiens); conditions: RPMI-8226, 1 uM; remark: listed apart in the source
[15] = target: T4, Geranylgeranyl pyrophosphate synthase (Homo sapiens); conditions: RPMI-8226, 10 uM; remark: listed apart in the source
[16] = target: T4, Geranylgeranyl pyrophosphate synthase (Homo sapiens); conditions: RPMI-8226, 10 uM; remark: listed apart in the source
[17] = target: T4, Geranylgeranyl pyrophosphate synthase (Homo sapiens); conditions: RPMI-8226, 10 uM; remark: listed apart in the source
[18] = target: T4, Geranylgeranyl pyrophosphate synthase (Homo sapiens); conditions: RPMI-8226, 1 uM; remark: listed apart in the source

Structure (SMILES): CC(C)=CCC[C@]1(C)O[C@@H]1Cn1cc(CC(P(=O)(O)O)P(=O)(O)O)nn1 (racemic)
- pIC50 [1]: < 3.00
- inhibition [2]: inactive
- pIC50 [3]: 3.52
- pIC50 [4]: 4.77
- pIC50 [5]: 4.33
- pIC50 [6]: 3.47
- disruption of Rap1a geranylgeranylation (active/not active) [7]: inactive
- disruption of Rab6 geranylgeranylation (active/not active) [8]: inactive

Structure (SMILES): CC[C@H](C)C(=O)O[C@H]1C[C@@H](C)C=C2C=C[C@H](C)[C@H](CC[C@@H]3C[C@@H](O)CC(=O)O3)[C@H]21
- inhibition [9]: inactive
- inhibition [10]: Active
- inhibition [11]: inactive

Structure (SMILES): CC(C)=CCC/C(C)=C\Cn1cc(CC(P(=O)(O)O)P(=O)(O)O)nn1
- pIC50 [1]: < 3.00
- inhibition [12]: Active
- inhibition [13]: Active
- inhibition [14]: Active
- inhibition [2]: inactive
- pIC50 [3]: 3.30
- pIC50 [5]: 4.10
- inhibition [15]: Active
- pIC50 [6]: 3.40
- inhibition [16]: inactive
- disruption of Rap1a geranylgeranylation (active/not active) [7]: Active
- inhibition [17]: Active
- inhibition [18]: Active
- disruption of Rab6 geranylgeranylation (active/not active) [8]: Active

Structure (SMILES): CC(C)=CCC/C(C)=C/CC(C/C=C(\C)CCC=C(C)C)(P(=O)(O)O)P(=O)(O)O
- inhibition [2]: inactive
- disruption of Rap1a geranylgeranylation (active/not active) [7]: Active
- inhibition [17]: Active
- disruption of Rab6 geranylgeranylation (active/not active) [8]: Active

Structure (SMILES): CC(C)=CCC[C@@]1(C)O[C@@H]1Cn1cc(CC(P(=O)(O)O)P(=O)(O)O)nn1 (racemic)
- pIC50 [1]: < 3.00
- inhibition [2]: inactive
- pIC50 [3]: 3.30
- pIC50 [4]: 4.64
- pIC50 [5]: 4.48
- pIC50 [6]: 3.40
- disruption of Rap1a geranylgeranylation (active/not active) [7]: inactive
- disruption of Rab6 geranylgeranylation (active/not active) [8]: inactive

Structure (SMILES): CC(C)=CCCC(C)=CCn1cc(CC(P(=O)(O)O)P(=O)(O)O)nn1 (mixture of isomers)
- pIC50 [1]: < 3.00
- inhibition [13]: Active
- inhibition [2]: inactive
- pIC50 [3]: 3.70
- pIC50 [5]: 4.08
- pIC50 [6]: 3.30
- disruption of Rap1a geranylgeranylation (active/not active) [7]: Active
- inhibition [17]: Active
- inhibition [18]: Active
- disruption of Rab6 geranylgeranylation (active/not active) [8]: Active

Structure (SMILES): CC(C)=CCC/C(C)=C/Cn1cc(CC(P(=O)(O)O)P(=O)(O)O)nn1
- pIC50 [1]: < 3.00
- inhibition [13]: inactive
- inhibition [2]: inactive
- pIC50 [3]: 3.47
- pIC50 [5]: 4.24
- pIC50 [6]: < 3.30
- disruption of Rap1a geranylgeranylation (active/not active) [7]: Active
- inhibition [17]: inactive
- inhibition [18]: inactive
